High-throughput results: PubChem BioAssay, several laboratories
Only some compounds are listed: those with a hit (about 1.7% of all), similar ones and a draw of the others.
DSG3 Ab inh: inhibitors of pemphigus antibody binding to DSG3, primary screen, biochemical, bead-based, flow cytometry, scFv-GFP | Desmoglein-3 (Homo sapiens), P32926 | DSG3-coupled beads, scFv-anti-DSG3-GFP binding; stronger effect = lower value | binding (percent of control), % at 10 µM | 310,000 tested, 0.48% active;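 active means binding more than 3 SD below its plate's average and above zero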;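 further: hits lower antibody fragment binding to DSG3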
Scp1 inh: Scp-1 phosphatase inhibitors, primary screen, biochemical, colorimetric, uHTS | Carboxy-terminal domain RNA polymerase II polypeptide A small phosphatase 1 (Homo … | Recombinant Scp1, phosphopeptide, malachite green phosphate absorbance | inhibition, % at 20 µM | 340,000 tested, 0.88% active | AID 493091, 2011;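 active means inhibition above about 50% at 20 µM, limit read from the data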;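 further: plate controls were DMSO wells with enzyme for no effect and wells lacking enzyme for full effect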
Target sequence (Q9GZU7 76-261 limits assumed): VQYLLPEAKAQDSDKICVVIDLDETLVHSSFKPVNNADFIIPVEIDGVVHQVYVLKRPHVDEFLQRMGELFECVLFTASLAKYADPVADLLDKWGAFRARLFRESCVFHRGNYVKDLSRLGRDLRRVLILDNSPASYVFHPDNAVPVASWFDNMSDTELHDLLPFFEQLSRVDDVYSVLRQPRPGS
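Times: enzyme reaction 45 min at room temperature, colour 5 min, stabilisation 30 min. Material: SCP-1 catalytic fragment, aa 76-261. Medium: Acidic Tris acetate buffer with magnesium and detergent. Signal: colorimetric free-phosphate detection, absorbance 630 nm. Read-out basis: % inhibition of SCP-1 phosphate liberation. Reagent: Phosphorylated 17-residue peptide substrate.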
LMPTP inh: LMPTP phosphatase inhibitors, primary screen, biochemical, fluorescence intensity, uHTS | 360,000 tested, 0.22% active | inhibition, % at 20 µM | AID 651560, 2012 | recombinant LMPTP-A, OMFP fluorogenic substrate | Low molecular weight phosphotyrosine protein phosphatase (Homo sapiens), P24666;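 active means compounds that cut the enzyme signal by at least half of the control window in the single-dose screen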;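 further: plate controls were DMSO wells with enzyme plus substrate for no effect and substrate without enzyme for full effect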
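Test system – LMPTP-A enzyme · Amount – LMPTP-A at 0.625 nM final in the reaction · Buffer or medium – Bis-Tris pH 6.0, DTT, detergent · Reagent – OMFP 400 µM · Doses – single 20 µM dose · Schedule – reaction 50 min, room temperature, dark · Detection – fluorescence intensity of OMFP turnover product · Evaluation – percent inhibition versus substrate-only and uninhibited controls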
SUMO1 PPI mod: modulators of SUMO1 protein-protein interactions, primary screen, biochemical, uHTS; SUMO1 binding to a labelled peptide, TR-FRET, 1 h; inhibition, % at 20 µM; 360,000 tested, 0.33% active; Small ubiquitin-related modifier 1 (Homo sapiens), P63165; AID 602429, 2012; in the data active means inhibition above about 37%
Target sequence (P63165 whole entry, looked up): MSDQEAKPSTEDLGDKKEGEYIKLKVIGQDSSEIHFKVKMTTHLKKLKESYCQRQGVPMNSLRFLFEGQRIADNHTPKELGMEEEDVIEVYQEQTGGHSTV
STEP block: STEP phosphatase inhibitors, primary screen, biochemical, fluorescence intensity, uHTS | Tyrosine-protein phosphatase non-receptor type 5 (Homo sapiens), P54829 | AID 588621, 2011 | recombinant STEP, OMFP fluorogenic substrate | 360,000 tested, 0.25% active | inhibition, % at 20 µM;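 active means inhibition at 20 µM, scaled per plate between control wells, above about 37%, limit read from the data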;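 further: 0% = DMSO with enzyme and substrate and 100% = substrate only without enzyme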
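System: STEP phosphatase, cell-free reaction; Buffer or medium: Bis-Tris pH 6.0 buffer with DTT, detergent; Incubation: 20 min at room temperature, dark; Measured by: fluorescence, 480/540 nm.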
The depositor's hits bear a star; ? = inconclusive; · = not tested or not shown.

SMILES	DSG3 Ab inh	Scp1 inh	LMPTP inh	SUMO1 PPI mod	STEP block
Cc1cccc2cc(-c3nc4ccc(C(=O)O)cc4[nH]3)c(=O)oc12	94	58*	4	-4	18
CCCCOc1ccc(C(C)NC(=O)CCS(=O)(=O)Cc2ccccc2Cl)cc1 (stereo not given)	13*	-3	0	2	3
Nc1ccc2nc(-c3cccc(-c4nc5ccc(N)cc5[nH]4)c3)[nH]c2c1	73*	-10	46	10	18
O=c1cc2c(=O)oc3cc(O)c(O)oc3c2c(O)c1O	?	85*	61*	22	96*
CCCCC1=NN2C(=N)CC(=O)N=C2S1	108	-2	4	13	3
O=C(CCc1nc2ccccc2c(=O)[nH]1)NNC(=O)c1ccc(Cl)cc1	111	-4	-1	1	-2
CC1(C(=O)Nc2ccc3ccccc3c2)CC1(Br)Br (stereo not given)	·	-3	-1	1	0
O=C(O)CN1C(=O)/C(=C\c2cc(Br)ccc2OCc2ccc(F)cc2)SC1=S	98	8	4	8	6
Cn1cccc1/C=N\NC(=O)C1COc2ccc(C(C)(C)C)cc2O1 (stereo not given)	24*	-11	4	-1	-1
COc1ccc(NC(=O)CN(C)C(=O)c2cc3c(s2)CCC3)cc1	93*	86*	64*	76*	23
O=C(CN1CCC(Cc2ccccc2)CC1)N1CCc2ccccc2C1	102	3	-1	0	0
C[C@H](CO)N1C[C@H](C)[C@@H](CN(C)Cc2ccccc2)OCc2cnnn2CCCC1=O	91*	·	-3	-1	-4
COc1ccc(CN2CCN(S(=O)(=O)c3ccccc3)CC2)c(OC)c1OC	114	-4	-1	-4	0
COc1ccc(S(=O)(=O)N2CCCCC2)cc1NC(=O)C1CC(=O)N(Cc2ccccc2)C1 (stereo not given)	105	-3	0	-1	-1
COC(=O)c1ccc(CNC(=O)C(NC(=O)c2ccco2)C(C)C)cc1 (stereo not given)	·	-1	-2	-3	-4
O=S(=O)(Nc1nccs1)c1ccc(NCc2cc(Br)cc(Br)c2O)cc1	93	6	1	32	-1
Cc1ccc(S(=O)(=O)NCC(=O)NCC(=O)N(C)Cc2ccc(Br)s2)cc1C	105	·	-1	5	-4
Cc1ccc(S(=O)(=O)Nc2ccccc2C(=O)N2CCCCC2)cc1	100	-8	1	3	4
COc1ccccc1Nc1ccc(N)cc1	39*	4	4	3	3
O=C(Nc1ccccc1F)NC1CC1	96	-5	-2	56*	0
CC(C)Nc1ncnc2[nH]ncc12	87	-10	-2	2	5
O=C(/C=C/Nc1ccc(Oc2ccccc2)cc1)c1ccco1	14*	-4	2	-15	8
O=C1C=C(NCc2ccccc2)c2ccccc2C1=O	99	-1	10	44*	5
CCc1nc2sc3ccccc3c(=O)c2c(=O)n1Cc1ccco1	100	47	58*	18	-5
COc1ccc(C(=O)COC(=O)c2cc(=O)[nH]c3ccccc23)c(OC)c1	98	-2	2	-53	-2
O=C(c1ccc(=O)[nH]n1)N1CCc2ccccc2C1	88	-2	-1	-3	-1
CC(=O)Nc1ccc(NC(=O)CSc2ccc(-c3ccc(-n4ccnc4)cc3)nn2)cc1	119	-1	8	42*	2
O=c1[nH][nH]c(=S)n1C1CCCCC1	·	72*	·	·	·
CC1(C(=O)NCCC#N)CCN1C(=O)CC(c1ccccc1)c1ccccc1 (stereo not given)	·	·	-1	10	2
Cn1c2ccccc2n2c(=O)c(=O)n(CC(=O)c3ccc(Cl)cc3)nc12	121	-5	-1	-14	0
